The species named for one data set is Homo sapiens. Briefly: Inhibition of H2O2-stimulated ROS production in […] BV2 cells at 10 uM preincubated for 24 hrs followed by H2O2 stimulation for 20 mins by DCFH-DA dye based assay. It counts as functional, cell-based. In outline:
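BV-2 microglial cells pretreated with 10 μM compound for 24 h, then exposed to a series of H2O2 concentrations for 20 min. Intracellular ROS measured by DCFH-DA fluorescence. One-way ANOVA with Tukey's test.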

In data set [1] the target is Keap1/Nrf2 (Homo sapiens) (UniProt Q16236+Q14145). Put plainly: (§1) Activation of NRF2 in human U2OS cells co-expressing Keap1 (unknown origin) assessed as induction of NRF2 translocation to nucleus incubated for 6 hrs by beta-galactosidase based chemiluminescent assay. It counts as cell-based. In outline: (§2)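 PathHunter U2OS cells engineered to co-express enzyme donor-tagged NRF2 and nuclear-localized enzyme acceptor; Nrf2 nuclear translocation reconstitutes β-galactosidase. Cells in 96-well plates exposed to a range of compound concentrations for 6 h at room temperature (20–23 °C), then 1 h with detection reagent in the dark; chemiluminescence (RLU) read. EC50 from concentration-response curve, mean ± SEM, triplicate.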

The next data set has as its target Keap1/Nrf2 (Homo sapiens, UniProt Q14145+Q16236). The description is as §1. Format: cell-based. In outline: as §2
The target in data set [2] is T1, Nuclear factor erythroid 2-related factor 2 (Mus musculus) (UniProt Q60795).
T1 sequence (whole entry): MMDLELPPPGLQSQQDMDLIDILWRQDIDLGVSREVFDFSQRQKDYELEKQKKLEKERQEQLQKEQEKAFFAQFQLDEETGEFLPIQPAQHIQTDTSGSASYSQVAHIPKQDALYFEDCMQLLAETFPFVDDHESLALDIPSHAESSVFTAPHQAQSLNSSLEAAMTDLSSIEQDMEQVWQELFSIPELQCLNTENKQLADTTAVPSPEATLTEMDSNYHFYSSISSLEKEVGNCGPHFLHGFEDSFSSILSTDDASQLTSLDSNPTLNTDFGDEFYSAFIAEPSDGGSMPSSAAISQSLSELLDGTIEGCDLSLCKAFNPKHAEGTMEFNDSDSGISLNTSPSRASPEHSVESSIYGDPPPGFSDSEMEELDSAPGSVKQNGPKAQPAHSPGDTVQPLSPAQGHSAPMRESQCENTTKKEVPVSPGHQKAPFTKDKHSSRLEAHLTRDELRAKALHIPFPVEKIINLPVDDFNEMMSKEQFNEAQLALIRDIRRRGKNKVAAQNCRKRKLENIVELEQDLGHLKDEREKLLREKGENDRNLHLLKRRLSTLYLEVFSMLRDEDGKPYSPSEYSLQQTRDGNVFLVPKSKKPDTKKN
Briefly: Activation of NRF2 in mouse BV2 cells assessed as increase in nuclear NRF2 level at 10 uM incubated for 2 hrs by Western blot analysis. Format: cell-based. In outline: (§3)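 BV-2 cells washed in ice-cold PBS and lysed on ice for 40 min in RIPA buffer with protease inhibitors. Nuclear fractions prepared separately. 10 μg protein run on SDS-PAGE and blotted to PVDF. Membranes blocked in 5% skim milk/TBST and probed overnight at 4 °C for Nrf2, HO-1, GCLM or SOD1. HRP secondary with ECL detection. Band densities normalised to Lamin B1 or β-actin.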
(In general: Immunoblotting shows a protein as a band on a membrane.)

For data set [3], the target named is T1, Nuclear factor erythroid 2-related factor 2 (Mus musculus). Briefly: Activation of NRF2 in mouse BV2 cells assessed as upregulation of HO1 at 20 uM by ELISA relative to control. Format: cell-based.
Data set [4] has the same target. Briefly: Activation of NRF2 in mouse BV2 cells assessed as increase in GCLM mRNA level at 0.1 to 10 uM incubated for 8 hrs by qRT-PCR analysis. It counts as cell-based. In outline: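 BV-2 microglia grown in RPMI 1640 with 10% FBS, 2.05 mM L-glutamine and penicillin-streptomycin at 37 °C, 5% CO2. Cells exposed to a range of compound concentrations for 8 h. Ho-1 or Gclm mRNA measured by qRT-PCR and expressed relative to untreated control. Means ± SEM, one-way ANOVA with Dunnett's test.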

Data set [5] shares this target. Briefly: Activation of NRF2 in mouse BV2 cells assessed as increase in GCLM protein expression incubated for 12 hrs by Western blot analysis. It counts as cell-based. In outline: as §3
Data set [6] has the same target. Briefly: Activation of NRF2 in mouse BV2 cells assessed as increase in HO1 protein expression at 10 uM incubated for 12 hrs by Western blot analysis. Format: cell-based. In outline:
as §3

For data set [7] the target is unchanged. Put plainly: Activation of NRF2 in mouse BV2 cells assessed as inhibition of LPS-stimulated NO production preincubated for 6 hrs followed by LPS stimulation for 24 hrs by Griess reagent-based assay. Format: cell-based. In outline: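 BV-2 cells pretreated with a range of compound concentrations for 6 h, then stimulated with 1 µg/mL LPS for 24 h. Medium nitrite measured by Griess reaction (sulfanilamide/phosphoric acid, then NED, 5 min each at room temperature in the dark). Absorbance at 540 nm read against a nitrite standard curve.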
For orientation: The Griess reaction detects nitrite, a stable product of nitric oxide.

Data set [8] has the same target. Briefly: Activation of NRF2 in mouse BV2 cells assessed as inhibition of LPS-stimulated iNOS expression at 10 uM preincubated for 3 hrs followed by LPS stimulation for 24 hrs by Western blot analysis relative to control. On the set-up: scale not given: the % may be the effect or the level left. Format: cell-based. In outline:
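LPS-stimulated BV-2 cells pretreated with compound for 3 h. iNOS immunoblot (1:500) on 10 μg RIPA lysate protein, detected by ECL. Densities normalised to β-actin or Lamin B1 and compared with LPS-treated control.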

Another data set concerns BV-2. Briefly: Inhibition of H2O2-stimulated ROS accumulation in mouse BV2 cells preincubated for 24 hrs followed by H2O2 stimulation for 20 mins by DCFH-DA dye based fluorescence microscopy. It counts as functional, cell-based. In outline: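 BV-2 cells treated with a range of compound concentrations for 24 h at 37 °C. Loaded with 40 μM DCFH-DA for 40 min, then 300 μM H2O2 added for 20 min in the dark. Cells washed with PBS and DCF fluorescence imaged by digital microscopy.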

Data set [9] concerns the target T1, Nuclear factor erythroid 2-related factor 2 (Mus musculus). Briefly: Activation of NRF2 in mouse BV2 cells upregulation of SOD1 protein expression incubated for 6 hrs by Western blot analysis. Format: cell-based. In outline: as §3
The target is the same in data set [10]. Briefly: Activation of NRF2 in mouse BV2 cells assessed as increase in SOD activity incubated for 24 hrs by WST-1 based assay. Format: cell-based. In outline:
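BV-2 cells (1.0×10^6) treated with compound for 24 h, or for 6 h followed by 400 μM H2O2 for 18 h. Cells washed, sonicated in ice-cold PBS and centrifuged; supernatant assayed by WST-1/superoxide inhibition. Activity derived from the IC50 of the inhibition curve and given as U/mg protein (1 U = 50% inhibition of WST-1 reduction).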

The subject of another data set is Mus musculus. Put plainly: Cognition enhancing effect in C57BL/6 mouse model of scopolamine-induced amnesia assessed as increase in latency to enter dark room at 30 mg/kg, po administered for 5 days and measured on day 5 after 30 mins of scopolamine stimulation by passive avoidance test relative to control. Format: functional. In outline:
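Male C57BL/6N mice given 30 mg/kg/day compound in saline orally for 5 days. Scopolamine 1 mg/kg i.p. given on day 4, 30 min before the acquisition trial. Step-through latency recorded in the passive avoidance test.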

Data set [11] in a line: Stability in human liver microsomes assessed as compound remaining after 30 mins. It counts as ADME, Microsome. As to conditions: read-out: Stability. Background: Liver microsomes are vesicles of endoplasmic reticulum, rich in cytochrome P450 enzymes.
The next data set concerns the target CYP2C19 (Homo sapiens, UniProt P33261). Briefly: Inhibition of CYP2C19 (unknown origin) assessed as remaining activity relative to control. Format: ADME.
The next data set addresses CYP2D6 (Homo sapiens, UniProt P10635). Briefly: Inhibition of CYP2D6 (unknown origin) assessed as remaining activity relative to control. Format: ADME.

Active and inactive are the calls of the source. The rule behind the calls is not given here.

Broadly, the EC50 is the concentration giving half of the maximal effect.

CYP2C19, sequence (P33261 whole entry): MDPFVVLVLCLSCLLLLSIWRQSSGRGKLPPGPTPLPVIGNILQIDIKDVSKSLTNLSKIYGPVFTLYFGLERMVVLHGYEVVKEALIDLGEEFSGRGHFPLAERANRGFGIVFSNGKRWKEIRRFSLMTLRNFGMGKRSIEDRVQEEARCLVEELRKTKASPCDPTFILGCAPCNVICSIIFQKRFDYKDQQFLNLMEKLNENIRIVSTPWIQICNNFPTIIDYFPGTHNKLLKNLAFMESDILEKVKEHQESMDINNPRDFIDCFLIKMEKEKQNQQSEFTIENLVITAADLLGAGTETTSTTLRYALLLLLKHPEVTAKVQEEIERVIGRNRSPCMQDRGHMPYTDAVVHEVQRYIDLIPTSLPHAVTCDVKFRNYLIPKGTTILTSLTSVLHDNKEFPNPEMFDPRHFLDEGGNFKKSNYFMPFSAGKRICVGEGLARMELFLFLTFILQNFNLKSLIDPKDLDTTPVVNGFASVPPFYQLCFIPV
CYP2D6, sequence (P10635 whole entry): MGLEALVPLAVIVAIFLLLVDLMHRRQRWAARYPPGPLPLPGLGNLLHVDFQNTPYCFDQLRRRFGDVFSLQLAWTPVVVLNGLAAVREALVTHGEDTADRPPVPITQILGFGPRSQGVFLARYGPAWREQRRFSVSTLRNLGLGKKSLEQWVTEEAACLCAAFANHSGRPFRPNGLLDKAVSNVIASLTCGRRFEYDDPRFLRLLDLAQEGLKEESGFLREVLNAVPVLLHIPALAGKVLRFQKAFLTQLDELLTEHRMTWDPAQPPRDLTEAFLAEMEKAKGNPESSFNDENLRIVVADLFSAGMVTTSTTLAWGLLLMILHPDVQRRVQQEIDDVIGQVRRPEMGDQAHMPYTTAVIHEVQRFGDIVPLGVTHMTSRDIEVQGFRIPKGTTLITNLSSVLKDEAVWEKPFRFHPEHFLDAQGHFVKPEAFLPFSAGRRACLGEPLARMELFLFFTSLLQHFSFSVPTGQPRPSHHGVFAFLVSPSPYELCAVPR
Keap1/Nrf2 (Homo sapiens), sequence (Q14145 whole entry, looked up): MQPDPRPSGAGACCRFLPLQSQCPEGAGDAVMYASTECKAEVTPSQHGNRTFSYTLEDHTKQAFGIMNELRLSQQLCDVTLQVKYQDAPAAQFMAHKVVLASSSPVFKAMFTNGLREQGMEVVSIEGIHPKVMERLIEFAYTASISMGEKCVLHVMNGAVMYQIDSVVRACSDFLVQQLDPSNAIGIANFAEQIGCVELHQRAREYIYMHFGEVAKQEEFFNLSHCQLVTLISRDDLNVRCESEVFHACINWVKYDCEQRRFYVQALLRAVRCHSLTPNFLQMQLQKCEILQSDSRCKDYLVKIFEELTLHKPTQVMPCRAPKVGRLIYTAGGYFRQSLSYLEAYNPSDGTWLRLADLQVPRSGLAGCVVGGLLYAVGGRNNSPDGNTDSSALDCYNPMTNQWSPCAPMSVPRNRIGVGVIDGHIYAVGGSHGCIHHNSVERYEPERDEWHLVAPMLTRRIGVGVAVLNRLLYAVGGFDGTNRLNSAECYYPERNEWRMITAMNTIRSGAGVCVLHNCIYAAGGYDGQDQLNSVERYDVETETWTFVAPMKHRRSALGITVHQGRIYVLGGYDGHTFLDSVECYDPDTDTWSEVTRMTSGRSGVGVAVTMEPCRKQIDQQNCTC
Keap1/Nrf2 (Homo sapiens), sequence (Q16236 whole entry, looked up): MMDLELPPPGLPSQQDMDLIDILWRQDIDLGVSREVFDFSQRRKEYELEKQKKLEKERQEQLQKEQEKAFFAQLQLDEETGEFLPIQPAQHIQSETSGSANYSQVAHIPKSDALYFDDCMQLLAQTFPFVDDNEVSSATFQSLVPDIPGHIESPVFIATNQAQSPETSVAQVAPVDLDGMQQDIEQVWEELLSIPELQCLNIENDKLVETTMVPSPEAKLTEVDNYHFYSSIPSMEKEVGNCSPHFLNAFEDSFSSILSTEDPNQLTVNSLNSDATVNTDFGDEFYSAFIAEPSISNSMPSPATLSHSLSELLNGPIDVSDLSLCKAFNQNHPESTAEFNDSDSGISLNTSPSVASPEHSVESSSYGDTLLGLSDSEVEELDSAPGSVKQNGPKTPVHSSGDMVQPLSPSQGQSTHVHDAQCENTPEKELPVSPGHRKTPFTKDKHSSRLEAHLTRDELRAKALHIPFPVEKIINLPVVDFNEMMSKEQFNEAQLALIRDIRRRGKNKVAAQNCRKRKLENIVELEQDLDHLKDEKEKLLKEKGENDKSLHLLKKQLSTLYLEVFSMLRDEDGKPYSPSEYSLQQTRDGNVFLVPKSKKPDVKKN
Keap1/Nrf2, sequence (Q16236 whole entry): as the sequence (Q16236 whole entry, looked up) above
Keap1/Nrf2, sequence (Q14145 whole entry): as the sequence (Q14145 whole entry, looked up) above

Take `CN1CCN(C(=O)COc2ccc(C(=O)/C=C/c3ccccc3C(F)(F)F)cc2)CC1.Cl`: the inhibition entry in the data set filed under Homo sapiens is “Active”. Besides, the Activity entry in data set [1] is “Dose-dependent effect”; in data set [3] it was 589%; in data set [5], “Dose-dependent effect”; in data set [7], “Dose-dependent effect”; in data set [8] it was 100%; in data set [9], “Dose-dependent effect”. Besides, the Activity result in data set [10] was “Dose-dependent effect”. For the same molecule, the EC50 at Keap1/Nrf2 turned out to be 630 nM. Further, the Activity entry in [2] and in data set [4] was “Active” in each case. For the same molecule, in data set [6], the fold change (FC) is more than 7. Moreover, in the data set on BV-2, the inhibition result is “Dose-dependent effect”. Moreover, the activity in the data set on Mus musculus was more than 70%; at CYP2C19 it was 79.3%; on CYP2D6, more than 100%. For the same molecule, the remaining at 0.5 h in data set [11] came to 16.1%.

(Values after ChEMBL document CHEMBL4312006, “A novel chalcone derivative as Nrf2 activator attenuates learning and memory impairment in a scopolamine-induced mouse model” (Eur J Med Chem, 2020).)
